Casp6 inh = caspase-6 (human) enzyme inhibition | P55212 | purified caspase-6, Z-VEID-R110 cleavage fluorescence | inhibition, % at 12.5 µM | 350,000 compounds, 0.53% hits;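 active means mean inhibition across replicates at least about 35%, with every replicate also reaching that limit, limit read from the data; inconclusive means only one of the two criteria met; inactive means neither criterion met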
Target sequence (P55212 24-179 limits assumed): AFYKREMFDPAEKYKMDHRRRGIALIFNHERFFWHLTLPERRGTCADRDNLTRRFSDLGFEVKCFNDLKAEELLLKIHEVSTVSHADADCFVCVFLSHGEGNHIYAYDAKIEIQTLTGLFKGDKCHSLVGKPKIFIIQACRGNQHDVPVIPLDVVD
Target sequence (P55212 194-293 limits assumed): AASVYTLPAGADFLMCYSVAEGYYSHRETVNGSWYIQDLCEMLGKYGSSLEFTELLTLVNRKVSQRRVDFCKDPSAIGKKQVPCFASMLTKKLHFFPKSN
XiGFP reactiv = X-chromosome reactivation activator. XiGFP mouse fibroblasts, % GFP-positive cells imaging, 3 d; cells co-treated with 5-aza-dC sensitizer; scaled so ellipticine positive control = 100%. activation, % at 7.58 µM. 360,000 compounds, 0.055% hits. AID 743238;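 active means mean normalized replicate activation at least 10% and every replicate at or above 10%; inconclusive means only one of the two criteria met; inactive means mean below 10% and not all replicates reach 10%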
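Material: SV40-immortalized XiGFP fibroblast cells, line 68-5-11 | Buffer or medium: DMEM containing 5-aza-dC | Dosing: One concentration, pinned | Times: 3 d treatment, 15 min room-temperature fixation | Controls: Ellipticine 6 µM positive control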
esBAF inh = blocks esBAF chromatin remodeling in mouse ES cells; 350,000 compounds, 2% hits; reporter increase, % at 12.5 µM; Bmi1-luciferase knock-in reporter, 24 h; 100% = twice the neutral-well signal; in the data active means activation above about 40%; inconclusive means no clear call, values can overlap the other calls;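 further: a rise in the Bmi1 reporter signal indicates esBAF inhibition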
MITF act = activators of MITF-driven TRPM1 promoter activity in SK-MEL-5 cells; activation, % at 12.5 µM; SK-MEL-5 TRPM1-promoter luciferase, 24 h; % of positive control, neutral wells = 0; 300,000 compounds, 0.75% hits;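 active means mean activation of at least 80% with every replicate also reaching 80%; inconclusive means mean reaches 80% but some replicate falls short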
NSD2 inh = blocks human histone methyltransferase NSD2 | NSD2 peptide methylation, AlphaScreen, 120 min | 310,000 compounds, 0.54% hits | inhibition, % at 12.5 µM | O96028; in the data active means inhibition above about 50%
Wnt bcat act = activates Wnt/beta-catenin signaling in a reporter cell assay; 300,000 compounds, 1.2% hits; activation, % at 9.35 µM; AID 743398; activator, plate reader; in the data active means activation above about 30%, passing the limit was not always enough; inconclusive means no clear call, values can overlap the other calls
Hits are given with their value; 0 = inactive; ? = inconclusive; - = no result shown. Sampled rows, rich in hits. Any-hit rate of the full collection: about 3%.

SMILES	Casp6 inh	XiGFP reactiv	esBAF inh	MITF act	NSD2 inh	Wnt bcat act
COc1cccc(NC(=O)N[C@H]2C=C[C@@H](CC(=O)Nc3ccccc3)O[C@H]2CO)c1	0	0	0	-	-	-
CCCCCOC(=O)c1ccc(OC(=O)c2cncc(Br)c2)cc1	-	-	105	?	0	-
COc1ccc(OC)c(N/C(=N/c2nc(C)cc(C)n2)NC(C)=O)c1	53	0	0	-	0	0
O=C(COC(=O)C1CC2CCCC(C1)C2=O)Nc1ccc(F)c(Cl)c1 (stereo not drawn)	0	0	0	0	0	0
Cc1cccc(NC2=C/C(=N/S(=O)(=O)c3cccs3)c3ccccc3C2=O)c1	-	0	-	0	0	0
C[C@H]1CN([C@@H](C)CO)C(=O)c2cc(NC(=O)Nc3ccc(F)cc3)ccc2O[C@@H]1CN(C)Cc1ccccc1	0	0	0	-	-	-
CCC(=O)N1CC(=O)N2[C@H](C1)[C@H](c1ccc(C3=CCCCC3)cc1)[C@@H]2CO	-	0	-	-	-	-
Cc1cc(C)c2nc(SCC(=O)Nc3cc(C)on3)c(C#N)cc2c1	0	0	0	0	-	0
COc1cccc(-c2nnc(NC(=O)c3cccs3)s2)c1	0	0	-	0	0	0
O=C(CN1CCOCC1)Nc1ccc(-c2nc3ccccc3[nH]2)cc1	-	-	-	83.8	0	-
NCC[C@H]1CC[C@@H](NC(=O)Cc2ccncc2)[C@@H](CO)O1	0	0	0	-	-	-
Cc1ccc2c(c1)c(C)c(C)n2CC(O)Cn1nnc2ccccc21 (stereo not drawn)	-	-	63.5	-	0	?
COc1ccc(CCNC(=O)C2CC(c3ccccc3[N+](=O)[O-])=NO2)cc1 (stereo not drawn)	0	0	45.4	0	-	0
COc1cc(/C=N/NC(=O)CNC(=O)c2ccccc2)ccc1OC(=O)c1cccs1	-	-	0	0	0	33.3
O=C(CC(=O)c1ccccn1)c1ccccc1	0	0	-	0	0	49.6
CCC(=O)N(C)C[C@H]1Oc2ncc(-c3ccc(F)cc3)cc2C(=O)N([C@@H](C)CO)C[C@@H]1C	0	0	0	-	-	-
COc1ccc(S(=O)(=O)N(C)C[C@H]2OCCCC[C@H](C)Oc3ccc(NS(=O)(=O)c4cccs4)cc3C(=O)N([C@H](C)CO)C[C@@H]2C)cc1	0	0	0	-	-	-
Cc1ccccc1Cn1nnc(-c2ccc(C(=O)O)cc2)n1	0	0	-	0	0	0
O=C(COC(=O)c1c2c(nc3ccccc13)/C(=C\c1cccs1)CCC2)Nc1ccccc1	0	0	-	0	0	0
CCCC(=O)Nc1ccc(-c2nc3ncccc3o2)cc1	0	0	0	-	0	36.8
C[C@@H]1CN([C@H](C)CO)C(=O)c2cc(NS(=O)(=O)c3ccc(Cl)cc3)ccc2O[C@@H](C)CCCCO[C@H]1CN(C)Cc1ccc2c(c1)OCO2	0	0	0	-	-	-
CC(=O)c1cccc(Nc2ccc(-c3ccccc3F)nn2)c1	0	0	-	0	0	0
CC1CCN(C(=O)CN2C(=O)c3ccccc3S2(=O)=O)CC1	-	-	0	0	0	48.4
C[C@H](CO)N1C[C@H](C)[C@@H](CN(C)C(=O)C2CC2)Oc2cc(C#CCN(C)C)ccc2S1(=O)=O	-	0	0	-	-	-
Cc1ccc(C(=O)Cn2cnc3ccccc3c2=O)cc1C	-	-	57	0	0	0
SMILES	Casp6 inh	XiGFP reactiv	esBAF inh	MITF act	NSD2 inh	Wnt bcat act
CCC(=O)Nc1ccc2c(c1)OC[C@@H](C)N(Cc1cccnc1)C[C@H](C)[C@@H](OC)CN(C)C2=O	0	0	0	-	-	-
Cc1cc(N=Nc2c(O)c3ccccc3[nH]c2=O)ccc1N=Nc1ccc(C(=O)N(C)C)cc1	-	0	0	0	0	0
O=C(Nc1ccccc1F)N[C@H]1CC[C@H](CCNC(=O)C2CCOCC2)O[C@H]1CO	0	0	0	-	-	-
Cc1noc(C)c1S(=O)(=O)N(C)C[C@@H]1OCCCC[C@H](C)Oc2ccc(NS(=O)(=O)c3ccc(Cl)cc3)cc2C(=O)N([C@@H](C)CO)C[C@H]1C	0	0	0	-	-	-
O=C(CC1CC1)N1[C@@H](CO)[C@H](c2ccccc2)C12CN(Cc1ccncc1)C2	0	0	-	-	-	-
COC(=O)c1sccc1NC(=O)c1ccc(C#N)cc1	-	-	0	-	0	-
N#Cc1c(-c2ccco2)nc(SCC(=O)Nc2cccc(Cl)c2)[nH]c1=O	-	-	0	0	0	-
CCC(=O)Oc1ccc2c(c1)O/C(=C\c1ccco1)C2=O	59	0	-	-	0	0
S=C(c1ccc(-c2ccc(Br)cc2)o1)N1CCCCC1	54.1	0	48.4	0	0	46.1
C[C@H]1CC=CC[C@H](c2ccc3c(c2)OCO3)NC(=O)[C@@H](Cc2ccccc2)N(C)C(=O)c2ccccc2O1 (mixture of isomers)	-	0	-	-	-	-
CCC(=O)N(CC)c1nc(-c2ccc(OC)cc2)cs1	-	-	71.6	0	0	0
O=C(Nc1ccccc1)C1CC(=O)N(Cc2ccccc2)C1 (stereo not drawn)	0	0	0	0	0	0
COCC(=O)Nc1ccc2c(c1)OC[C@H](C)N(CCc1ccccc1)C[C@@H](C)[C@@H](OC)CN(C)C2=O	0	0	0	-	-	-
O=C(CNc1cccc(F)c1)N1CCc2ccccc2C1	0	0	51	?	0	36
Cc1cc(NC(=O)c2cc(-c3ccco3)on2)no1	-	-	0	0	0	-
CN(C(=O)c1cc(-c2ccccc2)on1)C1CCCCC1	0	0	51	174	0	34
Cc1nc(NC(=S)Nc2ccccc2)sc1C	0	0	-	0	0	79.7
COc1cccc(CNC(=O)C(Cc2ccccc2)n2cccc2)c1 (stereo not drawn)	0	?	-	0	-	44
O=C(NCCc1ccccc1)c1cccc(NC(=O)C2CC2)c1	0	0	51.9	0	-	0
O=c1[nH]c2ccc(F)cc2[nH]c1=O	42	0	-	0	0	0
CC(=O)Nc1ccc2c(c1)C(=O)N(C)[C@@H]1CC[C@H](CC(=O)NCC3CCCCC3)O[C@H]1CO2	-	0	0	-	-	-
CC(=O)Nc1cccc2c1O[C@@H](CN(C)C(=O)OC(C)(C)C)[C@@H](C)CN(C)C2=O	-	0	-	-	-	-
COc1cccc2cc(-c3ccnc(N)n3)oc12	0	0	44.9	0	-	0
Cc1ccc(C(=O)Nc2cccc(-c3ccc(N4CCOCC4)nn3)c2)cc1[N+](=O)[O-]	0	0	41	103	0	33
Cc1ccc(S(=O)(=O)NCC[C@@H]2CC[C@@H](NC(=O)c3cnccn3)[C@@H](CO)O2)cc1	0	0	0	-	-	-
COc1cc(/C=C/c2nc3ccccc3c(=O)[nH]2)cc(OC)c1OC	0	0	0	0	0	0
COc1ccc(-c2cn(Cc3ccc(C(N)=O)cc3)c(-c3ccncc3)n2)cc1	0	0	76.5	106.1	-	47.0
O=C(COc1ccccc1)Nc1cccc(-c2ccc(N3CCOCC3)nn2)c1	0	0	0	86	0	?

High-throughput results as filed in PubChem BioAssay.
